Data set [1] is described as follows: Aqueous solubilities were determined by dissolving an crystalline hemisulfate and […] salts, respectively in water and adding acetate to pH 5.0, concentrations are expressed in free base equivalents. The class given is ADME. Particulars: water adjusted with acetate, read-out: S. In outline: (§1)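 Crystalline hemisulfate or dihydrochloride salt dissolved in water, then acetate added to pH 5.0 to measure aqueous solubility.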

Data set [2] addresses T1, Oxytocin receptor (Rattus norvegicus, UniProt P70536).
T1 sequence (P70536 whole entry): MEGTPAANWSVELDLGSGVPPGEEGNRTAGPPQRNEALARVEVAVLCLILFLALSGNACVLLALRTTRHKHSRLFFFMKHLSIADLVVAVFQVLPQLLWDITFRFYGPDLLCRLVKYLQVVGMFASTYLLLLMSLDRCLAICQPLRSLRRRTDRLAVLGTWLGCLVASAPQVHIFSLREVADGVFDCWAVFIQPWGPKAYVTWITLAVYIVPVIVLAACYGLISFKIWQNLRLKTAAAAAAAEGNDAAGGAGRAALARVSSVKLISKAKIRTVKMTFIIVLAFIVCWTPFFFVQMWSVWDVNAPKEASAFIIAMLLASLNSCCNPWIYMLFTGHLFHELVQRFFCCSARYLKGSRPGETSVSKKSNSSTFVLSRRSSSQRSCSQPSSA
Kind of data set: Displacement of [3H]OT from binding to oxytocin receptor of rat uterus. In outline:
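Competition binding against [3H]OT on uterine tissue from pregnant rats (day 22-23 of gestation) or DES-pretreated rats. IC50 is the molar concentration giving 50% displacement of radioligand.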
In general terms: In a radioligand displacement assay an active substance lowers the binding of a labelled ligand.

Data set [3] concerns the target Vasopressin V1a receptor (Rattus norvegicus, UniProt P30560). In words: Displacement of [3H]AVP from binding to arginine vasopressin 1a (V1a) […] of rat liver. In outline: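 Competition binding against [3H]AVP on liver from male rats (V1a site). IC50 is the molar concentration giving 50% radioligand displacement.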
The target of data set [4] is Vasopressin V2 receptor (Rattus norvegicus, UniProt Q00788). Kind of data set: Displacement of [3H]-AVP from binding to Vasopressin receptor V2 of rat kidney. The method, boiled down: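 [3H]AVP competition binding on kidney medulla from male rats (V2 site). IC50 is the molar concentration displacing 50% of radioligand.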
Vasopressin V2 receptor, sequence (Q00788 whole entry, the tested form may be a part): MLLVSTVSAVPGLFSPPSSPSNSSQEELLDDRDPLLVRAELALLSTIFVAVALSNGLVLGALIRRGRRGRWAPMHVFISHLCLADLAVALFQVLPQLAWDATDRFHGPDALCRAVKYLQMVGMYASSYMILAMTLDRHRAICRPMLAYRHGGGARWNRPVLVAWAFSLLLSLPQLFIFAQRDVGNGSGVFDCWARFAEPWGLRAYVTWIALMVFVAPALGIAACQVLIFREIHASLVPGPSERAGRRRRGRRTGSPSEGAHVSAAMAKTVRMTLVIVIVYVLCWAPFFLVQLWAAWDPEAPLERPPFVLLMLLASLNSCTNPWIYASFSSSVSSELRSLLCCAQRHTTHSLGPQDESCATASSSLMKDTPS
In data set [5] the test system is Rattus norvegicus. In words: In vivo dose given intravenously (iv) that reduces by 50% the contractile response of the in situ rat uterus to exogenous OT. The class given is functional. The method, boiled down: (§2)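 Anesthetized DES-pretreated rats set up for isometric recording of in situ uterine contraction; OT 1 µg/kg iv every 35 min, third response taken as 100%. Antagonist infused iv over 10 min in saline, saline with 2% DMSO, or 15% DMSO plus 15% emulphor. AD50 is the dose cutting the response to the fourth OT injection by 50% relative to vehicle-treated rats.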

Data set [6] concerns the target T1, Oxytocin receptor. Kind of data set: In vitro antagonism of OT-induced uterine contractions, against rat uterus by measuring pA2 value. Particulars: read-out: pA2 (converted). The class given is functional, tissue-based. The method, boiled down:
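Uteri isolated from DES-pretreated rats and contracted with OT. pA2 is the negative log molar antagonist concentration giving a 2-fold rightward shift of the OT dose-response curve (dose ratio 2), derived from Schild plots.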

The test system of data set [7] is Rattus norvegicus. Kind of data set: In vivo dose given intraduodenally (id) that reduces by 50% the contractile response of the in situ rat uterus to exogenous OT. The class given is functional. The method, boiled down:
(§3)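 Uterine contraction recorded isometrically in situ in anesthetized DES-pretreated rats; OT 1 µg/kg iv at 35-min intervals, third response set as 100%. Antagonist injected intraduodenally as a suspension in saline with 1% methocel. AD50 is the dose lowering the response to the fourth OT injection by 50% against the vehicle group.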

Data set [8] can be described thus: Aqueous solubilities were determined by dissolving an crystalline hemisulfate and […] salts, respectively in water and adding acetate to pH 5.0, concentrations are expressed in free base equivalents. It is filed as ADME. Particulars: water adjusted with acetate, read-out: S. The method, boiled down:
as §1

The test system of data set [9] is Rattus norvegicus. In words: In vivo dose given intraduodenally (id) that reduces by 50% the contractile response of the in situ rat uterus to exogenous OT; NA=Inactive at 3.0 mg/Kg. The class given is functional, organism-based. The method, boiled down: as §3
In data set [10] the test system is Rattus norvegicus. In words: in vivo dose given intravenously (iv) that reduces by 50% the contractile response of the in situ rat uterus to exogenous OT. It is filed as functional. The method, boiled down:
as §2

Data set [11] has as its system Rattus norvegicus. Kind of data set: In vivo dose given intraduodenally (id) that reduces by 50% the contractile response of the in situ rat uterus to exogenous OT; ca.20. It is filed as functional. The method, boiled down:
as §3

The subject of data set [12] is Rattus norvegicus. In words: In vivo dose given intraduodenally (id) that reduces by 50% the contractile response of the in situ rat uterus to exogenous OT; NA=Inactive at 1.0. The class given is functional, organism-based. In outline:
as §3

The target of data set [13] is T1, Oxytocin receptor. Kind of data set: In vitro antagonism of OT-induced uterine contractions, against rat uterus by measuring pA2 value which refers to the negative logarithm of the molar concentration. Conditions: read-out: pA2 (converted). The class given is functional, tissue-based. In outline:
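Uteri isolated from diethylstilbestrol-pretreated rats; contractions evoked by oxytocin. pA2 = negative log of molar antagonist concentration giving a 2-fold rightward shift of the oxytocin dose-response curve (dose ratio 2), derived by Schild analysis.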

In data set [14] the test system is Rattus norvegicus. Kind of data set: In vivo dose given intraduodenally (id) that reduces by 50% the contractile response of the in situ rat uterus to exogenous OT; ca.2. It is filed as functional. In outline:
as §3

Data set [15] relates to Rattus norvegicus. In words: AD50 value which refers to the dose given intravenously (iv) that reduces by 50% the contractile response of the in situ rat uterus to exogenous OT was determined for the compound in vivo. The class given is functional. The method, boiled down: as §2

pIC50: −log10 of the molar value. Active and inactive are the calls of the source. The rule behind the calls is not given here. Where only a bound is given, the exact number is not on record here.

Vasopressin V1a receptor, sequence (P30560 whole entry): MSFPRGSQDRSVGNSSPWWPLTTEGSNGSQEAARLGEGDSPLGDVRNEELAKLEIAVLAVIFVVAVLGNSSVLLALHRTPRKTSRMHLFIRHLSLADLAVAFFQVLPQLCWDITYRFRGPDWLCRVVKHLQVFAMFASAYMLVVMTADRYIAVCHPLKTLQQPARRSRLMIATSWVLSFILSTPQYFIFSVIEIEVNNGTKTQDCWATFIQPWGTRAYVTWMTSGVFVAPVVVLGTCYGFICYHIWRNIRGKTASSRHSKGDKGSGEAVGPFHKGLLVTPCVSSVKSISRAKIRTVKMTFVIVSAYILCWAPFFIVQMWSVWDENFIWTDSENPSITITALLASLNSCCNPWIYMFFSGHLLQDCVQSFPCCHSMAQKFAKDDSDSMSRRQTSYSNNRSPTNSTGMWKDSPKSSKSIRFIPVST

For `CCN(CC)[C@@H](CCS(C)(=O)=O)C(=O)N[C@H]1CC2CC[C@]1(CS(=O)(=O)N1CCN(c3ccccc3C)CC1)C2(C)C`, the solubility in data set [1] amounted to 230 µg/mL. For the same molecule, the pIC50 was 7.74 in data set [2], 5.89 in [3] and 6.51 in [4].
On to `Cc1ccccc1N1CCN(S(=O)(=O)C[C@]23CCC(C[C@@H]2NC(=O)[C@H](CCS(C)(=O)=O)N(C)C)C3(C)C)CC1`, for which, in data set [1], the solubility is 3100 µg/mL. The figures for the pIC50 in data set [2], in data set [3] and in [4] were 8.31, 6.44 and 6.54, respectively. For the same molecule, the AD50 in [5] was determined as 0.13 mg/kg; in [7], 2.6 mg/kg. For the same molecule, the Kb in data set [6] was 1 nM.
In the case of `Cc1ccccc1N1CCN(S(=O)(=O)C[C@]23CCC(C[C@@H]2NC(=O)[C@H](CCS(C)(=O)=O)N(CCO)CCO)C3(C)C)CC1`, the solubility in [8] was 190 µg/mL. Further, the pIC50 is 8.55 in data set [2], 6.19 in data set [3] and 6.62 in data set [4]. Moreover, the AD50 in data set [5] came to 0.087 mg/kg. Besides, in data set [9], the AD50 entry is “inactive”.
Turning to `CC1(C)C2CC[C@@]1(CS(=O)(=O)N1CCC3(CCc4ccccc43)CC1)[C@@H](NC(=O)[C@@H](N)CCS(C)(=O)=O)C2`, in data set [8], the solubility worked out at 1500 µg/mL. For the same molecule, the pIC50 is 7.92 in data set [2], 6.05 in data set [3] and 5.62 in data set [4]. The AD50 in data set [10] is 0.84 mg/kg; in data set [11] it was 20 mg/kg.
As to `Cc1ccccc1N1CCN(S(=O)(=O)C[C@]23CCC(C[C@@H]2NC(=O)[C@H](CCS(C)(=O)=O)NC2CCNCC2)C3(C)C)CC1`, in data set [1], the solubility was 3000 µg/mL. Moreover, the pIC50 in data set [2] is 8.89; in data set [3], 6.66; in [4] it was 6.89. In addition, in data set [5], the AD50 came out at 0.021 mg/kg. The AD50 entry in [12] is “inactive”.
Take `CN[C@@H](CCS(C)(=O)=O)C(=O)N[C@H]1CC2CC[C@]1(CS(=O)(=O)N1CCN(c3ccccc3C)CC1)C2(C)C`: the pIC50 in data set [2] was 8.04; in [3], 6.49; in data set [4] it was 6.46.
Consider `Cc1ccccc1N1CCN(S(=O)(=O)C[C@]23CCC(C[C@@H]2NC(=O)[C@@H](N)CCS(C)(=O)=O)C3(C)C)CC1`, for which the solubility in [1] is 3700 µg/mL. The pIC50 was 8.05 in data set [2], 6.43 in data set [3] and 6.24 in data set [4]. For the same molecule, the AD50 in data set [5] turned out to be 0.35 mg/kg; in data set [7], 7 mg/kg. Further, the Kb in [13] was 1.26 nM.
For `Cc1ccccc1N1CCN(S(=O)(=O)C[C@]23CCC(C[C@@H]2NC(=O)[C@H](CCS(C)(=O)=O)NC2CCCCC2)C3(C)C)CC1`, the pIC50 was 7.82 in [2], 6.22 in [3] and 6.64 in [4].
Regarding `CC1(C)C2CC[C@@]1(CS(=O)(=O)N1CCC3(CCc4ccccc43)CC1)[C@@H](NC(=O)[C@@H](N)CCC(N)=O)C2`, the values for the pIC50 in data set [2], in data set [3] and in [4] were 7.92, 5.64 and 5.29, respectively. Further, the results for the AD50 in data set [7] and in data set [14] were greater than 30 mg/kg and 2 mg/kg, respectively.
Take `Cc1ccccc1N1CCN(S(=O)(=O)C[C@]23CCC(C[C@@H]2NC(=O)[C@H](CCS(C)(=O)=O)NC2CCS(=O)(=O)CC2)C3(C)C)CC1`: the solubility in [1] was less than 300 µg/mL. The values for the pIC50 in data set [2], in data set [3] and in data set [4] were 8.85, 6.36 and 6.80, respectively. This molecule showed an AD50 in data set [15] of 0.031 mg/kg. The AD50 result in data set [12] was “inactive”.
For `Cc1ccccc1N1CCN(S(=O)(=O)C[C@]23CCC(C[C@@H]2NC(=O)[C@H](CCS(C)(=O)=O)NC2CCOCC2)C3(C)C)CC1`, the solubility in data set [1] turned out to be 360 µg/mL. Further, the negative-log IC50 (pIC50) in data set [2] is 8.62; in data set [3] it was 6.17; in [4], 6.57. Besides, the AD50 in data set [5] came out at 0.045 mg/kg; in data set [7], 1.4 mg/kg.

Usually pIC50 stands for −log10 of the IC50, conventionally taken in molar units.

The record behind these values is ChEMBL document CHEMBL1127337, “1-((7,7-Dimethyl-2(S)-(2(S)-amino-4-(methylsulfonyl)butyramido)bicyclo [2.2.1]-heptan-1(S)-yl)methyl)sulfonyl)-4-(2-methylphenyl)piperaz ine (L-368,899): an orally bioavailable, non-peptide oxytocin antagonist with potential utility for managing preterm labor” (J Med Chem, 1994).
